Measured values pooled from the literature.
Target: Ephrin type-A receptor 6 (EPHA6, Homo sapiens, UniProt Q9UF33)
Residues used in one study (Q9UF33 1-1036): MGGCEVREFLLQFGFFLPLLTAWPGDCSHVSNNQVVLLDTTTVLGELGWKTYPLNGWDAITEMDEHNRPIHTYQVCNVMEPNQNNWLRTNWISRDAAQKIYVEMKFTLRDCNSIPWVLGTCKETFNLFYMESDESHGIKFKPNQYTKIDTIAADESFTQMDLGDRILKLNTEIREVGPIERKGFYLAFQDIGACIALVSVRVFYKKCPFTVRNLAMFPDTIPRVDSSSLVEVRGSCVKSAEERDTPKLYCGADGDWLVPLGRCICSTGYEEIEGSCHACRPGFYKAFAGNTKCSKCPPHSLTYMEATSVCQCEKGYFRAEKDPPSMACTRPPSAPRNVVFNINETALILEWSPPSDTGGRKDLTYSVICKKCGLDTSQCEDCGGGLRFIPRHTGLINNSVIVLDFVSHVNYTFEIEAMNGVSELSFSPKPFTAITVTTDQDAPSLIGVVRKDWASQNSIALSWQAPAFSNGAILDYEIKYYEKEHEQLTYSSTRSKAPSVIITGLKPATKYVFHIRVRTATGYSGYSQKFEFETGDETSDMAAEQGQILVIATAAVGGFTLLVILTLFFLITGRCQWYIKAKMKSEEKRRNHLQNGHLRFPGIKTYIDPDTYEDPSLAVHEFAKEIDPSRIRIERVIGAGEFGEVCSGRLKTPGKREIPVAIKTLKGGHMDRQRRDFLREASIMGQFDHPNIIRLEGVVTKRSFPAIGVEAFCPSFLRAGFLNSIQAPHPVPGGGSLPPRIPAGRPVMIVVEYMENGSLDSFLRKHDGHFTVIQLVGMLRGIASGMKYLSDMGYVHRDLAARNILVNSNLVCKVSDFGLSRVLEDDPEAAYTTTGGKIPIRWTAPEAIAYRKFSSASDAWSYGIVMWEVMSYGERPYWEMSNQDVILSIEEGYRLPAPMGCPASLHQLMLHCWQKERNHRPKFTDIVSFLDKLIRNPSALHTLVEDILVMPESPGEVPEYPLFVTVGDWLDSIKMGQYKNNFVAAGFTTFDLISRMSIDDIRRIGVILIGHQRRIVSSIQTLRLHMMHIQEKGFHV

| Compound | test | setting | measurement | result |
| --- | --- | --- | --- | --- |
| Cc1sc(C(=O)NC2COC2)cc1-n1cc(NC(=O)Nc2c(F)cccc2Cl)cn1 | enzyme activity, inhibitor | 10 µM | remaining activity | 80.2% |
| CNC(=O)c1cc(Oc2ccc(NC(=O)Nc3ccc(Cl)c(C(F)(F)F)c3)cc2)ccn1 | cell-free assay | 0.5 µM | remaining signal | 42% |
| CC/C(=N\NC(=O)NCc1cccc(O)c1)c1ccc(O)c(C)c1O | enzyme activity, inhibitor | 0.1 µM | inhibition | 1.5% |
| N#Cc1ccc(Nc2ccc3[nH]c(=O)[nH]c3c2)c(Cl)c1 | cell-free assay, competition with immobilised ligand | 1 µM | remaining binding | 82% |
| CC(C)(C)c1nc2c(s1)c1nc(N)ncc1c1ccc(NS(=O)(=O)c3c(F)cccc3F)c(F)c12 | enzyme activity, inhibitor, radiometric | 1 µM | remaining activity | 99% |
| Cc1ccc(C(=O)Nc2ccc(CN3CCN(C)CC3)c(C(F)(F)F)c2)cc1C#Cc1cnc2cccnn12 | cell-free assay | 23.5 nM | remaining signal | 45% |
| O=C(Nc1cnn(-c2csc(C(=O)NC3COC3)c2)c1)Nc1ccccc1Cl | enzyme activity, inhibitor | 5 µM | remaining activity | 99.5% |
| CC(C)(O)[C@H]1CC[C@H](Nc2ccc3ncc(-c4cccc(C(F)(F)F)c4)n3n2)CC1 | enzyme activity, inhibitor | 1 µM | remaining activity | 91.1% |
| CS(=O)(=O)N1CCCC(NC(=O)[C@H](CCC2CCCCC2)NC(=O)c2ccc(CNC(=O)c3cnc4ccccn34)cc2)C1 (stereo partly shown) | cell-free assay, competition with immobilised ligand | 0.1 µM | remaining binding | 100% |
| CC(C)(C)c1nc(-c2cccc(NS(=O)(=O)c3c(F)cccc3F)c2F)c(-c2ccnc(N)n2)s1 | enzyme activity, inhibitor, radiometric | 1 µM | remaining activity | 72% |
| Nc1ncnc2occ(-c3ccc(NC(=O)Nc4cc(C(F)(F)F)ccc4F)cc3)c12 | cell-free assay | 20 µM | remaining signal | 0% |
| Oc1cccc(-c2nc(N3CCOCC3)c3oc4ncccc4c3n2)c1 | cell-free assay | 0.5 µM | remaining signal | 79% |
| CC(=O)Nc1c(C(C)=O)c(=O)n(C)c2nc(-c3ccc(Cl)cc3Cl)c(-c3ccc(Cl)cc3)cc12 | cell-free assay, competition with immobilised ligand | 1 µM | remaining binding | 100% |
